Screening data from PubChem BioAssay.
Compounds with a hit are over-represented: about 4.5% of the library has one in this group of screens.
OX1R antag-1: human HCRTR1 antagonism; CHO/OX1R cells, Fluo-8 calcium fluorescence, orexin A; inhibition, % at 5 µM; 330,000 tested, 0.43% active;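 active = inhibition above its plate's threshold, mean inhibition of all tested compounds on the plate plus 3 SD, cut at about 37% in these data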;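 also: 0% = orexin A challenge wells and 100% = SB-334867-A antagonist wells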
TAAR1 agonist: human TAAR1 agonism | activation, % at 3 µM | CHO RD-HGA16 TAAR1, Fluo-8 calcium fluorescence; vehicle wells 0%, saturating PEA agonist 100% | 360,000 tested, 0.99% active;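 active = activation above the mean activation of all test compounds in the run plus 3 SD, cut at about 38% in these data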
Target sequence (Q96RJ0 whole entry, looked up): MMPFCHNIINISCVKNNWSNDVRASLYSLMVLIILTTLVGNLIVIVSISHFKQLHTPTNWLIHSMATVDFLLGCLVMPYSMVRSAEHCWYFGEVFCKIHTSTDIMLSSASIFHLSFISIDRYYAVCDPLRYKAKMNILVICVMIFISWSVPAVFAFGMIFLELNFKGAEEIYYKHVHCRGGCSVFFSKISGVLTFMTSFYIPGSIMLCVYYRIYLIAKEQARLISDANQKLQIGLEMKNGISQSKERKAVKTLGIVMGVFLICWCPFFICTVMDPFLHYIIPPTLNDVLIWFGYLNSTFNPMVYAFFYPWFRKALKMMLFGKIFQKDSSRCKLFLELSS
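Assay system: CHO-derived RD-HGA16 cells with stable Gα16 and human TAAR1; timing: 17-24 h seeding, 75 min 37 °C dye, 30 min RT; read-out: % activation from peak over basal fluorescence ratio, DMSO-to-PEA scaled; measured by: kinetic Fluo-8 calcium fluorescence; benchmarks: low control DMSO, high control PEA (EC100); doses: 3 µM single concentration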
CHO parental Ca: counter-screen: ATP calcium response change in parental CHO cells; parental CHO-K1, ATP-induced calcium, Fluo-8 fluorescence; AID 463079; inhibition, % at 5.6 µM; 330,000 tested, 0.63% active;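 active = inhibition above that plate's mean sample inhibition plus 3 SD, cut at about 26% in these data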;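 also: 0% = ATP-challenged DMSO wells and 100% = DMSO wells without ATP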
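Material – parental CHO cells · Reagent – ATP stimulus · Compound – single nominal dose of 5.6 µM per compound · Detection – Fluo-8 fluorescence · Read-out basis – percent inhibition of calcium signal · Controls – ATP-challenged DMSO wells low, unchallenged DMSO wells high · Repeats – no replicates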
OX1R antag-2: antagonists of human orexin 1 receptor (OX1R); O43613; OX1R-expressing cells, FRET antagonist read-out; inhibition, % at 6.6 µM; 330,000 tested, 1.8% active; AID 485270; in the data active = inhibition mostly above about 38%, no sharp cut-off; inactive = mostly below about 40%;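 also: 0% = agonist challenge alone and 100% = reference antagonist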
TAAR1 antagonist: antagonists of human TAAR1 | Q96RJ0 | CHO RD-HGA16 TAAR1, Fluo-8 calcium fluorescence, antagonist | inhibition, % at 3 µM | 360,000 tested, 1.5% active | AID 624466;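 active = inhibition above a per-plate cutoff, the mean inhibition of test compounds on that plate plus 3 SD, cut at about 49% in these data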;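 also: 0% = DMSO plus EC80 beta-PEA response and 100% = DMSO alone without agonist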
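Test system – hTAAR1-expressing CHO RD-HGA16 cells, Gα16-coupled · Reagent – β-PEA at EC80 concentration, post-compound challenge · Compound dosing – 3 µM, single point · Timing – 140 s kinetic read after compound, 140 s after agonist · Detection – Fluo-8 intracellular calcium dye fluorescence, real-time kinetic reads · Control set – DMSO and EC80 PEA controls · Repeats – n of 1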
GPR7 antagonist: antagonists of human GPR7 (neuropeptides B/W receptor 1); GPR7-expressing cells, fluorescence antagonist assay; inhibition, % at 4.4 µM; 290,000 tested, 1.1% active; in the data active = inhibition above about 16%, passing the limit was not always enough;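 also: cells stimulated with the agonist NPW; 0% = agonist with vehicle and 100% = vehicle without agonist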
Target sequence (P48145 whole entry, looked up): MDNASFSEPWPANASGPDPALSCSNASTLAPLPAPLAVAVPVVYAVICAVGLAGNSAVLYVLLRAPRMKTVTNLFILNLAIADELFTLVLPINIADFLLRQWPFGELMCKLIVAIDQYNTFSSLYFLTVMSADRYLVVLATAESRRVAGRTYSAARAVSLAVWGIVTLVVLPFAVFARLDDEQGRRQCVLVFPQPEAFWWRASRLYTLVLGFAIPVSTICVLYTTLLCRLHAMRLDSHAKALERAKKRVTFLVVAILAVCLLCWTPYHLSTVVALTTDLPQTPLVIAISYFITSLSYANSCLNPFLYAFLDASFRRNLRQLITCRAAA
Numbers without * were called inactive; . = no result given.

SMILES	OX1R antag-1	TAAR1 agonist	CHO parental Ca	OX1R antag-2	TAAR1 antagonist	GPR7 antagonist
CCCCN(CC)CCNC(=O)C1CCN(S(=O)(=O)c2cccc3nsnc23)CC1	-22	0	-17	51*	-14	-14
O=C(COC(=O)c1cccc(NC(=O)c2ccco2)c1)c1ccc(Br)cc1	12	13	22	33	62*	-1
CC(C)CN(C(=O)CSc1nc2ccccc2o1)c1c(N)n(Cc2ccccc2)c(=O)[nH]c1=O	1	0	-21	31*	-3	.
CC1Cc2cc(/C(O)=C3/C(=O)C(=O)N(CCN4CCOCC4)C3c3ccc([N+](=O)[O-])cc3)ccc2O1 (centres undefined)	-15	0	-14	36	-18	-12
Cc1cccc(NC(=S)NC(=O)CCc2ccccc2)c1C	-28	13	-23	16	32	-5
Cc1ccc(CCNC(=O)C2CCN(S(=O)(=O)c3ccc4c(c3)NC(=O)C(C)S4)CC2)cc1 (centres undefined)	-6	13	2	12	61*	22
O=[N+]([O-])c1c(NCc2ccco2)ccc2nonc12	-10	0	-5	68*	-18	-10
O=C(O)C(Cc1ccccc1)N1C(=O)/C(=C/c2ccccc2)SC1=S (centres undefined)	-4	3	-2	14	-2	-12
COc1cc(C)ccc1S(=O)(=O)NC(=O)C1(C)CCN1C(=O)c1ccc(C(F)(F)F)nc1C (centres undefined)	.	1	.	.	-11	.
N#Cc1c(SC(C(=O)O)c2ccccc2)nc2c(c1-c1cccs1)CCCC2 (centres undefined)	-27	38*	-20	33	-10	-8
COc1ccc(S(=O)(=O)N2CCSC2c2ccc(OC)c(OC)c2)cc1 (centres undefined)	6	11	-4	26	-7	-12
COc1cc2c(cc1NC(=O)COC(=O)[C@@H](NS(=O)(=O)c1ccccc1)C(C)C)oc1ccccc12	20	4	-5	75*	25	-10
O=C1OC(Nc2cc(Br)cc3cccnc23)c2ccccc21 (centres undefined)	-6	5	4	62*	-21	-8
Fc1cc(F)c2nc(Nc3nc4cc5c(cc4s3)OCO5)sc2c1	-9	3	-8	13	61*	-6
CCN(C(=O)CSc1nc2ccc([N+](=O)[O-])cc2s1)C1CCS(=O)(=O)C1 (centres undefined)	-5	2	-10	68*	1	-5
CCOC(=O)c1sc(NC(=O)c2ccc(Br)o2)cc1C	-26	5	-19	45*	6	-5
CN(Cc1cccs1)C(=O)Cn1cnc2cc([N+](=O)[O-])ccc2c1=O	-17	6	-2	40*	3	-8
CCc1nc2ccc(C(=O)NCCNC(C)=O)cn2c1N(C)Cc1ccc(OC)cc1	.	2	.	.	-17	.
CCOc1cc(CNCCCN2CCOCC2)cc(Br)c1OCc1ccccc1Cl	-1	23	-5	6	-9	39*
CCCc1cc(=O)[nH]c(SCc2nc3ccccc3o2)n1	-2	-4	-16	3	-7	4
CCNS(=O)(=O)c1ccc(S(=O)(=O)N(Cc2ccccn2)C2CCCCC2)cc1	-11	19	-22	18	-8	-10
CNc1ncnc2c1ncn2[C@H]1CN(Cc2cccc3ccccc23)C[C@@H](CO)O1	.	7	.	.	20	.
CS(=O)(=O)N(CC(=O)N1CCN(Cc2ccccc2)CC1)Cc1ccccc1	-4	3	2	9	-3	16*
O=C(COc1ccccc1)Nc1ccccc1NS(=O)(=O)c1cccs1	-13	0	-11	17	12	-8
N#Cc1nccnc1S(=O)(=O)c1cccs1	31	1	44*	109*	29	18*
SMILES	OX1R antag-1	TAAR1 agonist	CHO parental Ca	OX1R antag-2	TAAR1 antagonist	GPR7 antagonist
COc1ccccc1CNC(=O)COc1cc2c(c3oc(=O)cc(C)c13)CCC(C)(C)O2	-22	4	-8	27	53*	18
O=C(Nc1cccnc1)c1cc(-c2cc(Cl)ccc2O)n[nH]1	-16	27	-18	67*	-14	-1
CCCCc1c(-c2ccccc2OC)ncn1Cc1cc(F)ccc1F	.	4	.	.	13	.
CN[C@H]1C[C@H]2c3[nH]c4c(-c5ccccc5)cccc4c3CCN2C[C@H]1[C@H](C)O	.	4	.	.	3	.
O=S(=O)(c1ccc(SCCOc2ccc(Cl)cc2)nc1)N1CCCC1	2	0	30*	-6	-10	.
COc1cc(/C=C/C(=O)OCC(=O)Nc2ccc(S(N)(=O)=O)cc2)ccc1O	8	1	15	13	-14	-6
COC(=O)c1cc2c([nH]c3ccccc32)c(C)n1	.	.	.	.	.	3
CCn1c(=O)cc(OCC(=O)Nc2ccc3c(c2)OCCO3)c2ccccc21	-15	17	-3	10	8	-3
COc1ccc(F)cc1-c1cc(NC=O)c2ncc(-c3cc(OC)c(OC)c(OC)c3)n2c1	.	48*	.	.	77*	.
c1ccc2c(c1)oc1c(N3CCOCC3)ncnc12	-5	21	-3	28	0	-8
CCCc1nc2ccccc2c(C(=O)OCC(=O)Nc2cccc(S(=O)(=O)N3CCOCC3)c2)c1CC	-5	3	6	19	52*	-15
CC(C)C[C@H](NC(=O)c1cccs1)C(=O)N1CCC[C@H]1C(=O)NCc1ccccc1	.	-1	.	.	0	.
NC(=O)C1CCN(C2=C(NS(=O)(=O)c3ccc(Br)cc3)C(=O)c3ccccc3C2=O)CC1	-17	4	-18	76*	-3	-2
COC(=O)c1cc(C(=O)Nc2nnc(CC(C)C)s2)cc([N+](=O)[O-])c1	-2	1	-1	22	-14	-6
CC(=O)N1CCN(c2ccc(N3CCN(Cc4ccccc4)[C@H](C)C3)c(C)c2)[C@H](C)C1	.	2	.	.	-11	.
COc1ccc(C(=O)COC(=O)/C=C/c2ccc(S(=O)(=O)Nc3cccc(S(N)(=O)=O)c3)cc2)cc1	11	5	10	9	19	-3
CSc1ccc(S(=O)(=O)Nc2ccc(F)cc2)cc1	16	39*	-3	14	23	-1
O=S(=O)(Nc1ccc2c(c1)OCCO2)c1ccc(F)cc1	-17	40*	-9	6	15	-3
COc1cccc(C(=O)Nc2nnc(-c3ccccc3)s2)c1OC	4	4	9	52*	32	2
COC(=O)c1ccccc1NC(=O)c1sc(N)nc1C	-28	3	-4	21	9	1
COc1ccc(/C=C2/CCC(CN3CCOCC3)C2=O)cc1 (centres undefined)	.	9	.	.	35	.
N#C/C(=C/c1ccncc1)c1nc2ccccc2s1	51*	4	44*	15	-1	1
